Data as given in ChEMBL document CHEMBL1799973, “Design, synthesis, and cytotoxic evaluation of acyl derivatives of 3-aminonaphtho[2,3-b]thiophene-4,9-dione, a quinone-based system” (J Med Chem, 2011).
The source made the active and inactive calls. The rule behind the calls is not given here.

Key:
[1] = Antitumor activity against human MDA231 cells after 24 to 48 hrs by MTT assay; assay type: functional, cell-based; settings: MDA-MB-231
Summary of the method: (§1)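 MTT read-out. Cells grown at 37 °C in DMEM with 10 mM glucose, 10% fetal calf serum, penicillin/streptomycin and 2 mmol/L glutamine. Seeded at 10^5 cells per well and left 24 h to attach, then compound added over a range of concentrations and cells grown 24 or 48 h. MTT at 1 mg/mL for 2 h at 37 °C in the dark, formazan dissolved in DMSO, OD read at 550 nm. Values are % of vehicle control (0.5% DMSO); IC50 by linear and polynomial regression; triplicate.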

U-937 = assay: Antitumor activity against human U937 cells after 24 to 48 hrs by MTT assay; assay type: functional, cell-based; summary of the method: as §1
SW-620 = assay: Antitumor activity against human SW620 cells after 24 to 48 hrs by MTT assay; assay type: functional, cell-based; summary of the method: as §1
HT-29 = assay: Antitumor activity against human HT-29 cells after 24 to 48 hrs by MTT assay; assay type: functional, cell-based; summary of the method: as §1
Homo sapiens [2] = species on record: Homo sapiens; assay: Inhibition of human topoisomerase 2-mediated relaxation of supercoiled pBR322 DNA relaxation after 6 mins by agarose gel electrophoresis
Caco-2 [3] = assay: Cell cycle arrest in human Caco2 cells assessed as accumulation at S phase at 1 uM after 48 hrs by propidium iodide staining based flow cytometric analysis (reference value: 36%); assay type: functional
Nucleic Acid [4] = assay: Binding affinity to DNA assessed as binding mode index by measuring aromatic signals by DF-STD spectrophotometric analysis; assay type: nucleic-acid assay
Summary of the method: (§2)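 DF-STD NMR on poly(dG-dC)·poly(dG-dC) in H2O/D2O 9:1 with 100 mM phosphate-buffered saline, pH 7.1. Ligand 1.0 mM; DNA 50 μM as phosphate (20:1 ligand excess). Saturation is centred on the aromatic or low-field aliphatic region for 2 s, with a reference off-resonance at δ −16 ppm and 512 scans. The binding mode index is the relative response of ligand protons to base versus sugar/backbone saturation.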

Nucleic Acid [5] = assay: Binding affinity to poly(dG-dC).poly(dG-dC) DNA assessed as compound/DNA complex formation at 1 mM by STD NMR spectrophotometric analysis; assay type: nucleic-acid assay
Summary of the method: (§3)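 Ligand at 1.0 mM with poly(dG-dC)·poly(dG-dC) at 50 μM (as phosphate groups), a 20:1 ligand excess, in H2O/D2O 9:1 with 100 mM phosphate-buffered saline, pH 7.1. Water suppressed by DPFGSE. STD effects taken relative to a reference spectrum with off-resonance saturation at δ −16 ppm, 2 s saturation, typically 512 scans. WaterLOGSY spectra recorded with and without DNA.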

COLO 205 = assay: Antitumor activity against human COLO205 cells after 24 to 48 hrs by MTT assay; assay type: functional, cell-based; summary of the method: as §1
MDA-MB-435 = assay: Antitumor activity against human MDA-MB-435 cells after 24 to 48 hrs by MTT assay; assay type: functional, cell-based
Summary of the method: as §1, with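 “nm.” for “nm. Values are % of vehicle control (0.5% DMSO); IC50 by linear and polynomial regression; triplicate.”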

SNB-19 = assay: Antitumor activity against human SNB19 cells after 24 to 48 hrs by MTT assay; assay type: functional, cell-based; summary of the method: as §1
SK-MEL-28 = assay: Antitumor activity against human SK-MEL-28 cells after 24 to 48 hrs by MTT assay; assay type: functional, cell-based; summary of the method: as §1
SF-295 = assay: Antitumor activity against human SF295 cells after 24 to 48 hrs by MTT assay; assay type: functional, cell-based; summary of the method: as §1
Caco-2 [6] = assay: […] of cell differentiation in human Caco2 cells assessed as increase in ALP activity at 5 uM after 48 hrs; assay type: functional; parameters: scale not given: the % may be the effect or the level left
Summary of the method: (§4)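 Caco-2 cells cultured 48 h with 0, 1, 5 or 10 μM compound. Attached and floating cells washed and lysed in 0.25% sodium deoxycholate. ALP activity measured with a diagnostic ALP reagent and protein by Bradford microassay. Activity expressed as units per mg protein, as a differentiation marker.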

Caco-2 [7] = assay: Selectivity index, ratio IC50 for undifferentiated human Caco2 cells to IC50 for differentiated human Caco2 cells; assay type: functional
Summary of the method: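 Ratio of MTT IC50 in undifferentiated to differentiated Caco-2 cells. MTT conditions: 24 or 48 h exposure, formazan dissolved in DMSO, read at 550 nm, IC50 by regression, triplicate.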

Caco-2 [8] = assay: Antitumor activity against human undifferentiated Caco2 cells after 24 to 48 hrs by MTT assay; assay type: functional, cell-based; summary of the method: as §1
[9] = Antitumor activity against human IGROV cells after 24 to 48 hrs by MTT assay; assay type: functional, cell-based
Summary of the method: as §1, with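 “nm.” for “nm. Values are % of vehicle control (0.5% DMSO); IC50 by linear and polynomial regression; triplicate.”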

Nucleic Acid [10] = assay: Binding affinity to poly(dG-dC).poly(dG-dC) DNA assessed as compound/DNA complex formation at 1 mM by WaterLOGSY NMR spectrophotometric analysis; assay type: nucleic-acid assay; summary of the method: as §3
Caco-2 [11] = assay: Increase in Hsp27 protein expression in human Caco2 cells after 48 hrs by Western blot analysis; assay type: functional, cell-based
Summary of the method: (§5)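 Caco-2 cells treated for 48 h (1 or 5 μM for Hsp27; 1 μM for cyclin A). Lysed in ice-cold 50 mM Tris, 150 mM NaCl, 10 mM EDTA, 1% Triton with protease inhibitors. Equal protein run on 8–12% SDS-PAGE and transferred to nitrocellulose. Primary antibody overnight in TBS/Tween/1% milk, then HRP secondary; bands detected by ECL.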

Caco-2 [12] = assay: Cell cycle arrest in human Caco2 cells assessed as accumulation at G2/M phase at 1 uM after 48 hrs by propidium iodide staining based flow cytometric analysis (reference value: 21%); assay type: functional
Nucleic Acid [13] = assay: Binding affinity to DNA assessed as binding mode index by measuring aliphatic signals by DF-STD spectrophotometric analysis; assay type: nucleic-acid assay; summary of the method: as §2
[14] = Cardiotoxicity in rat H9c2 cells assessed as cell viability at 1 uM up to 120 hrs by MTT assay; assay type: toxicity, cell-based; settings: read-out: Activity
Summary of the method: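 Rat H9C2 cardiomyoblasts, passages 4–10, grown at 37 °C in DMEM with FBS, glutamine and penicillin/streptomycin. Plated at 2000 cells/well in quadruplicate and given compound at 1 μM for the indicated times. MTT reagent added for 2 h in the incubator, then absorbance read at 570 nm. Data are mean ± SD.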

MCF7 [15] = assay: Cytotoxicity against human MCF7 cells; assay type: functional, cell-based; summary of the method: as §1
MCF7 [16] = assay: Drug uptake in human MCF7 cells assessed as nuclear localization at 50 nM after 30 mins by confocal microscopic analysis; assay type: ADME, cell-based; settings: mcf7, 0.5 h, 0.05 µM
Summary of the method: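 Imaging in MCF-7 cells by confocal microscopy with 50 nM labeled compound. Cells fixed in paraformaldehyde for 30 min at 4 °C, permeabilized with Triton X-100 for 30 min at 4 °C, and nuclei stained with Hoechst 33342. Images taken with a 63× oil objective.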

Caco-2 [17] = assay: Induction of cyclin A expression in human Caco2 cells at 1 uM after 48 hrs by Western blot analysis; assay type: functional; summary of the method: as §5
Caco-2 [18] = assay: Cell cycle arrest in human Caco2 cells assessed as accumulation at G1 phase at 1 uM after 48 hrs by propidium iodide staining based flow cytometric analysis (reference value: 42%); assay type: functional
Caco-2 [19] = assay: Antitumor activity against human differentiated Caco2 cells after 24 to 48 hrs by MTT assay; assay type: cell-based; summary of the method: as §1
Caco-2 [20] = assay: […] of cell differentiation in human Caco2 cells assessed as increase in ALP activity at 1 uM after 48 hrs; assay type: functional; parameters: scale not given: the % may be the effect or the level left; summary of the method: as §4
Caco-2 [21] = assay: Increase in Hsp27 protein expression in human Caco2 cells at 5 uM after 48 hrs by Western blot analysis; assay type: functional, cell-based; summary of the method: as §5
Caco-2 [22] = assay: […] of cell differentiation in human Caco2 cells assessed as increase in ALP activity at 10 uM after 48 hrs; assay type: functional; parameters: scale not given: the % may be the effect or the level left; summary of the method: as §4
Caco-2 [23] = assay: Increase in Hsp27 protein expression in human Caco2 cells at 1 uM after 48 hrs by Western blot analysis; assay type: functional, cell-based; summary of the method: as §5
Homo sapiens [24] = species on record: Homo sapiens; assay: Inhibition of human topoisomerase 2-mediated relaxation of supercoiled pBR322 DNA relaxation at 5 uM after 6 mins by agarose gel electrophoresis
Summary of the method: (§6)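 Compound at 5 or 10 μM. Run 6 min at 37 °C and stopped with EDTA/SDS/glycerol dye. Products run on 1% agarose in 0.5× TBE at 4 V/cm for 1 h, stained with ethidium bromide, bands quantified.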

Homo sapiens [25] = species on record: Homo sapiens; assay: Inhibition of human topoisomerase 2-mediated relaxation of supercoiled pBR322 DNA relaxation at 10 uM after 6 mins by agarose gel electrophoresis; summary of the method: as §6

| Compound | IC50 (U-937) [nM] | IC50 (SW-620) [nM] | Activity (Nucleic Acid [5]) | Activity (Nucleic Acid [10]) | IC50 [1] [nM] | Activity (Caco-2 [3]) [%] | Activity (Caco-2 [12]) [%] | Activity (Caco-2 [17]) | Activity (Caco-2 [18]) [%] | further results |
| --- | --- | --- | --- | --- | --- | --- | --- | --- | --- | --- |
| CN(C)CCNC(=O)Nc1csc2c1C(=O)c1ccccc1C2=O | 9800 | 5900 |  |  | 8700 |  |  |  |  |  |
| CN(C)CCNCCC(=O)Nc1csc2c1C(=O)c1ccccc1C2=O.Cl.Cl | 1300 | 600 | Active | Active | 2000 | 53 | 26 | 43% | 20 | IC50 (HT-29): 500 nM; inhibition (Homo sapiens [2]): Dose-dependent effect; Activity (Nucleic Acid [4]): 1.01; IC50 (COLO 205): 1100 nM; IC50 (MDA-MB-435): 500 nM; IC50 (SNB-19): 900 nM; IC50 (SK-MEL-28): 300 nM; IC50 (SF-295): 600 nM; Activity (Caco-2 [6]): >180%; Ratio IC50 (Caco-2 [7]): 0.21; IC50 (Caco-2 [8]): 800 nM; IC50 [9]: 2000 nM; Activity (Caco-2 [11]): Dose-dependent effect; Activity (Nucleic Acid [13]): 0.9; viability at 120 h, 1 µM [14]: 76%; IC50 (MCF7 [15]): 600 nM; Drug uptake (MCF7 [16]): Active; IC50 (Caco-2 [19]): 3800 nM; Activity (Caco-2 [20]): 35% |
| O=C1c2ccccc2C(=O)c2c(NC(=O)[C@@H]3CCCN3)csc21 | 900 | 5400 |  |  | 6700 |  |  |  |  |  |
| CCN(CC)CCC(=O)Nc1csc2c1C(=O)c1ccccc1C2=O.Cl | 1100 | 1500 | Active | Active | 2500 | 41 | 28 | inactive | 29 | IC50 (HT-29): 800 nM; inhibition (Homo sapiens [2]): Dose-dependent effect; Activity (Nucleic Acid [4]): 1.35; IC50 (COLO 205): 900 nM; IC50 (MDA-MB-435): 500 nM; IC50 (SNB-19): 700 nM; IC50 (SK-MEL-28): 600 nM; IC50 (SF-295): 600 nM; Ratio IC50 (Caco-2 [7]): 0.25; IC50 (Caco-2 [8]): 1000 nM; IC50 [9]: 2500 nM; Activity (Caco-2 [21]): inactive; Activity (Nucleic Acid [13]): 0.86; Activity (Caco-2 [22]): >180%; viability at 120 h, 1 µM [14]: 74%; IC50 (MCF7 [15]): 500 nM; Activity (Caco-2 [23]): Active; Drug uptake (MCF7 [16]): Active; IC50 (Caco-2 [19]): 4100 nM |
| N[C@@H](Cc1ccccc1)C(=O)Nc1csc2c1C(=O)c1ccccc1C2=O.O=C(O)C(F)(F)F | > 40000 | 30500 | inactive | inactive | > 40000 | 44 | 18 | inactive | 37 | inhibition (Homo sapiens [24]): inactive; inhibition (Homo sapiens [25]): inactive |

Continued, in another order:

| IC50 (U-937) [nM] | IC50 (SW-620) [nM] | Activity (Nucleic Acid [5]) | Activity (Nucleic Acid [10]) | Compound | IC50 [1] [nM] | Activity (Caco-2 [3]) [%] | Activity (Caco-2 [12]) [%] | Activity (Caco-2 [17]) | Activity (Caco-2 [18]) [%] | further results |
| --- | --- | --- | --- | --- | --- | --- | --- | --- | --- | --- |
| 4000 | 2100 |  |  | CN(C)CCNCC(=O)Nc1csc2c1C(=O)c1ccccc1C2=O | 4900 |  |  |  |  |  |
| 30100 | 20900 |  |  | O=C(CS)Nc1csc2c1C(=O)c1ccccc1C2=O | 13600 |  |  |  |  |  |
| 7000 | 2300 |  |  | NCC(=O)Nc1csc2c1C(=O)c1ccccc1C2=O | 6200 |  |  |  |  |  |
| 15000 | 20300 |  |  | O=C(CCO)Nc1csc2c1C(=O)c1ccccc1C2=O | 9200 |  |  |  |  |  |
| 10100 | 6500 |  |  | CCCNC(=O)Nc1csc2c1C(=O)c1ccccc1C2=O | 9500 |  |  |  |  |  |
